Experimental data gathered from unrelated publications.
Lines come from different studies, so protocols differ. Values after ≈ are worked out from the molar mass of the structure shown.

SMILES	tested on	assay	system	conditions	quantity	value
O=C1NC(=S)S/C1=C\c1ccc(-c2ccc(N(c3ccccc3)c3ccccc3)cc2)cc1	Staphylococcus epidermidis	microbial growth, broth dilution	ATCC12228	–	MIC	125 µg/mL (≈ 269 µM)
O=C(/C=C/c1ccc(O)c(O)c1)O[C@@H]1C[C@](O)(C(=O)O)C[C@@H](O)[C@H]1O	–	tubulin polymerisation, inhibitor	–	10 µM	inhibition	30.9%
CC1(C)CC[C@]2(CO)CC[C@]3(C)C(=CC[C@@H]4[C@@]5(C)CC[C@@H]6O[C@H]([C@H](O)[C@@H](O)[C@H](O)[C@H](O)CO)OC[C@@]6(C)[C@@H]5CC[C@]43C)[C@@H]2C1	Leishmania mexicana	parasite growth, resazurin	–	50 µM, amastigote	inhibition	99.1%
O=c1cc(-c2ccc(O)c(O)c2)oc2cc(O)cc(O)c12	–	tubulin polymerisation, inhibitor	–	10 µM	inhibition	26.2%
C[C@H](O)[C@H](O)[C@@H](O)[C@@H](O)[C@@H]1OC[C@@]2(C)[C@@H]3CC[C@]4(C)[C@H](CC=C5[C@@H]6CC(C)(C)CC[C@]6(C(=O)O)CC[C@]54C)[C@@]3(C)CC[C@@H]2O1	Leishmania mexicana	parasite growth, resazurin	–	50 µM, amastigote	inhibition	100%
CC1(C)CC[C@]2(C)CC[C@]3(C)[C@H]4CC=C5[C@@H](CC[C@H](O)C5(C)C)[C@]4(C)CC[C@@]3(C)[C@@H]2C1	–	tubulin polymerisation, inhibitor	–	10 µM	inhibition	17%
O=C1NC(=S)S/C1=C\c1c2ccccc2c(-c2ccc(N(c3ccccc3)c3ccccc3)cc2)c2ccccc12	Staphylococcus epidermidis	microbial growth, broth dilution	ATCC12228	–	MIC	> 1000 µg/mL
O=C(Nc1cnc(Cl)c(Cl)c1)c1cc([N+](=O)[O-])c(F)cc1F	Leishmania mexicana	parasite growth	J774.A1	intracellular, amastigote	EC50	220 nM
CN(C[C@H](O)[C@@H](O)[C@H](O)[C@H](O)CO)C(=O)N[C@]12CCC(C)(C)C[C@H]1C1=CC[C@@H]3[C@@]4(C)CC[C@@H]5OC(C)(C)OC[C@@]5(C)[C@@H]4CC[C@@]3(C)[C@]1(C)CC2	Leishmania mexicana	parasite growth, resazurin	–	50 µM, amastigote	inhibition	99%
Cc1ccc(-c2nc3ccccc3s2)cc1NC(=O)c1cc([N+](=O)[O-])c(N(C)C)cc1Cl	Leishmania mexicana	parasite growth	J774.A1	intracellular, amastigote	EC50	> 10000 nM
O=C1NC(=S)N/C1=C\c1c2ccccc2c(-c2ccc(N(c3ccccc3)c3ccccc3)cc2)c2ccccc12	Staphylococcus epidermidis	microbial killing, broth dilution	ATCC12228	–	MBC	> 1000 µg/mL
CC1(C)CC[C@]2(C(=O)OCN3C(=O)c4ccccc4C3=O)CC[C@]3(C)C(=CC[C@@H]4[C@@]5(C)CC[C@H](O)[C@@](C)(CO)[C@@H]5CC[C@]43C)[C@@H]2C1	Leishmania mexicana	parasite growth, resazurin	–	50 µM, amastigote	inhibition	98.6%
COc1cc(-c2ccc(-c3ccc(C(=N)N)nc3)s2)cc(OC)c1OC	HOP-62	cell growth or viability, SRB	–	–	GI50	2790 nM
C[C@@H]1O[C@@H](C[C@@H]2OC[C@@]3(C)[C@@H]4CC[C@]5(C)[C@H](CC=C6[C@@H]7CC(C)(C)CC[C@]7(C(=O)O)CC[C@]65C)[C@@]4(C)CC[C@@H]3O2)[C@@H](O)[C@H](O)[C@@H]1O	Leishmania mexicana	parasite growth, resazurin	–	50 µM, amastigote	inhibition	99.2%
O=C(O)CN1C(=O)/C(=C/c2ccc(-c3ccc(N(c4ccccc4)c4ccccc4)cc3)cc2)SC1=S	Staphylococcus epidermidis	microbial killing, broth dilution	ATCC12228	–	MBC	7.8 µg/mL (≈ 14.9 µM)
CC1(C)CC[C@]2(C(=O)OCc3ccccc3[N+](=O)[O-])CC[C@]3(C)C(=CC[C@@H]4[C@@]5(C)CC[C@H](O)[C@@](C)(CO)[C@@H]5CC[C@]43C)[C@@H]2C1	Leishmania mexicana	parasite growth, resazurin	–	50 µM, amastigote	inhibition	100%
O=c1c(O[C@@H]2O[C@H](CO)[C@@H](O)[C@H](O)[C@H]2O)c(-c2ccc(O)cc2)oc2cc(O)cc(O)c12	–	tubulin polymerisation, inhibitor	–	10 µM	inhibition	21.2%
CO[C@H]1O[C@H]([C@@H]2OC[C@@]3(C)[C@@H]4CC[C@]5(C)[C@H](CC=C6[C@@H]7CC(C)(C)CC[C@]7(C(=O)O)CC[C@]65C)[C@@]4(C)CC[C@@H]3O2)[C@@H](O)[C@H](O)[C@H]1O	Leishmania mexicana	parasite growth, resazurin	–	50 µM, amastigote	inhibition	96.6%
O=c1ccc2cc3ccoc3cc2o1	–	tubulin polymerisation, inhibitor	–	10 µM	inhibition	30.1%
Cc1cc(Cl)c(Cl)cc1NC(=O)c1cc([N+](=O)[O-])c(F)cc1F	Leishmania mexicana	parasite growth	J774.A1	intracellular, amastigote	EC50	340 nM
CC[C@H](CC[C@@H](C)[C@H]1CC[C@H]2[C@@H]3CC=C4C[C@@H](O[C@@H]5O[C@H](CO)[C@@H](O)[C@H](O)[C@H]5O)CC[C@]4(C)[C@H]3CC[C@]12C)C(C)C	–	tubulin polymerisation, inhibitor	–	10 µM	inhibition	14.4%
O=C1NC(=S)N/C1=C\c1ccc(-c2ccc(N(c3ccccc3)c3ccccc3)cc2)c2ccccc12	Staphylococcus epidermidis	microbial killing, broth dilution	ATCC12228	–	MBC	> 1000 µg/mL
Cc1ccc(-c2nc3ccccc3s2)cc1NC(=O)c1cc([N+](=O)[O-])ccc1Cl	Leishmania mexicana	parasite growth	J774.A1	intracellular, amastigote	EC50	> 10000 nM
C/C=C(/C)C(=O)O[C@@H]1[C@H](OC(C)=O)c2c(ccc3ccc(=O)oc23)OC1(C)C	–	tubulin polymerisation, inhibitor	–	10 µM	inhibition	24.8%
